Results taken from ChEMBL document CHEMBL1152610, “3- and 6-Substituted 2-amino-4,5,6,7-tetrahydrothieno[2,3-c]pyridines as A1 adenosine receptor allosteric modulators and antagonists” (Bioorg Med Chem, 2009).
pEC50: −log10 of the molar value. The source made the active and inactive calls. No cut-off for these calls is given here.

Assays:
[1] = biological target: T1, Adenosine receptor A1 (Homo sapiens) (UniProt P30542); test: Agonist activity at human adenosine A1 receptor expressed in CHOk1 cells assessed as potentiation of R-PIA-induced ERK1/2 phosphorylation at 10 uM; type: functional, cell-based
T1 sequence (whole entry): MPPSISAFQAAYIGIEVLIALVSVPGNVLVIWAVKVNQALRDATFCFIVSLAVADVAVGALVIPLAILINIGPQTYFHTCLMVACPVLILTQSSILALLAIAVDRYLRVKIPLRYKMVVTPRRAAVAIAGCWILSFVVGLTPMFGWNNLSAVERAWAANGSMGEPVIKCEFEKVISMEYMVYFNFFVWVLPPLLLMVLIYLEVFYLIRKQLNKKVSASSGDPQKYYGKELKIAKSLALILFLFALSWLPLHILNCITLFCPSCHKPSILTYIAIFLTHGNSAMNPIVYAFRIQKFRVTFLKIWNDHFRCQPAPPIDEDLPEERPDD
In short: (§1)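 FlpIn-CHO cells stably expressing human A1AR were seeded at 50,000/well and kept in serum-free DMEM/20 mM HEPES for at least 4 h. They were pretreated for 30 min with 1 U/mL adenosine deaminase, then for 30 min at 37 °C with compound at 3 or 10 μM.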

Adenosine receptor A1 [2] = biological target: T2, Adenosine receptor A1 (Homo sapiens, UniProt P30542); test: Allosteric modulatory activity at human adenosine A1 receptor expressed in CHOk1 cells assessed as drug level causing half maximal allosteric effect on [125I]-ABA dissociation from receptor-G protein ternary complex by dissociation kinetic binding assay; type: cell-based
T2 sequence (P30542 whole entry): T1 sequence (whole entry)

[3] = biological target: T1, Adenosine receptor A1 (Homo sapiens); test: Allosteric modulatory activity at human adenosine A1 receptor expressed in CHOk1 cells assessed as [125I]-ABA-receptor-G protein ternary complex remaining after 10 mins of radioligand dissociation at 50 uM by dissociation kinetic binding assay; type: cell-based
In short: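 Membranes (10 μg) from CHO-K1 cells stably expressing human A1AR were equilibrated for 90 min at room temperature with 0.5 nM [125I]-ABA in 10 mM HEPES pH 7.2, 0.5 mM MgCl2 and 1 U/mL adenosine deaminase. Modulator (0.1–50 μM final) was added for 30 min. Dissociation was started with 100 μM orthosteric antagonist plus 25 μM GTPγS for 10 min, then samples were filtered and counted. K-score is the % specific binding remaining; EC50 comes from a variable-slope sigmoidal fit.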

[4] = biological target: T1, Adenosine receptor A1 (Homo sapiens); test: Agonist activity at human adenosine A1 receptor expressed in CHOk1 cells assessed as potentiation of R-PIA-induced ERK1/2 phosphorylation at 3 uM; type: functional, cell-based; in short: as §1
[5] = biological target: T1, Adenosine receptor A1 (Homo sapiens); test: Agonist activity at human adenosine A1 receptor expressed in CHOk1 cells assessed as induction of ERK1/2 phosphorylation at 10 uM relative to R-PIA; type: functional, cell-based; in short: as §1
Adenosine receptor A1 [6] = biological target: T2, Adenosine receptor A1; test: Antagonist activity at human adenosine A1 receptor expressed in CHOk1 cells assessed as inhibition of R-PIA-induced ERK1/2 phosphorylation; type: functional, cell-based; settings: read-out: pA2 (converted)
In short: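 Human A1AR FlpIn-CHO cells were serum-starved and pretreated for 30 min with 1 U/mL adenosine deaminase. Modulator (0.3, 1, 3, 10 or 30 μM) or none was then added for 30 min at 37 °C. Full R-PIA concentration–response curves followed, with 5 min stimulation. ERK1/2 phosphorylation was measured by AlphaScreen SureFire and normalized to the 6 min 3% FBS response.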

| Activity [1] | pEC50 (Adenosine receptor A1 [2]) | Activity [3] [%] | Activity [4] | Activity [5] | Kb (Adenosine receptor A1 [6]) [nM] | SMILES |
| --- | --- | --- | --- | --- | --- | --- |
| inactive | < 4.70 | 14.8 | inactive | inactive | – | CN1CCc2c(sc(N)c2C#N)C1 |
| inactive | 4.93 | 58.5 | inactive | inactive | – | CCOC(=O)c1c(N)sc2c1CCNC2 |
| inactive | < 4.70 | 14.9 | inactive | inactive | – | CCOC(=O)c1c(N)sc2c1CCN(C)C2 |
| inactive | 5.04 | 92.9 | inactive | inactive | 1820 | CCOC(=O)c1c(N)sc2c1CCN(C(=O)[C@@H](Cc1ccc(Cl)cc1)N(C)C(=O)OC(C)(C)C)C2 |
| Active | < 4.70 | 32.6 | Active | – | – | Nc1sc2c(c1C(=O)c1ccc(Cl)cc1)CCN(Cc1ccccc1)C2 |
| inactive | 4.99 | 44.9 | inactive | inactive | – | CCOC(=O)c1c(N)sc2c1CCN(Cc1ccccc1)C2 [TINORIDINE] |
| inactive | < 4.70 | 22.9 | inactive | inactive | – | CC(C)(C)OC(=O)N1CCc2c(sc(N)c2C#N)C1 |
| inactive | 4.88 | 88 | inactive | inactive | – | CN1CCc2c(sc(N)c2C(=O)NCc2cccc(Cl)c2)C1 |
| inactive | 4.94 | 77.1 | inactive | inactive | – | CN1CCc2c(sc(N)c2C(=O)O)C1 |
| inactive | 4.92 | 87.2 | inactive | inactive | – | CN1CCc2c(sc(N)c2C(=O)NCc2ccccc2)C1 |
| inactive | 4.88 | 32.8 | inactive | inactive | 832 | CCOC(=O)c1c(N)sc2c1CCN(C(=O)OC(C)(C)C)C2 |
| inactive | 4.81 | 46.9 | inactive | inactive | – | Nc1sc2c(c1C(=O)NCc1cccc(C(F)(F)F)c1)CCN(Cc1ccccc1)C2 |
| inactive | < 4.70 | 19.1 | inactive | inactive | – | NC(=O)c1c(N)sc2c1CCN(Cc1ccccc1)C2 |
| inactive | 5.36 | 85.7 | inactive | inactive | – | CN1CCc2c(sc(N)c2C(=O)NN)C1 |
| inactive | 5.10 | 93.2 | inactive | inactive | – | CCOC(=O)c1c(N)sc2c1CCN(C(=O)[C@H](CSC(c1ccccc1)(c1ccccc1)c1ccccc1)NC(=O)OC(C)(C)C)C2 |
| inactive | 4.94 | 83.1 | inactive | inactive | – | CN1CCc2c(sc(N)c2C(=O)NNc2ccccc2)C1 |
| inactive | 5.05 | 82.9 | inactive | inactive | – | NNC(=O)c1c(N)sc2c1CCN(Cc1ccccc1)C2 |
| inactive | 4.82 | 52 | inactive | inactive | – | N#Cc1c(N)sc2c1CCN(Cc1ccccc1)C2 |
| inactive | 4.88 | 37.6 | inactive | inactive | – | Nc1sc2c(c1C(=O)NCc1ccccc1)CCN(Cc1ccccc1)C2 |
| inactive | 5.14 | 82.5 | inactive | inactive | 372 | CCOC(=O)c1c(N)sc2c1CCN(C(=O)[C@H](Cc1ccccc1)NC(=O)OC(C)(C)C)C2 |
| inactive | 5.11 | 55.4 | inactive | inactive | – | Nc1sc2c(c1C(=O)NNc1ccccc1)CCN(Cc1ccccc1)C2 |
| inactive | 4.92 | 66.1 | inactive | inactive | – | CC(C)(C)OC(=O)N1CCc2c(sc(N)c2C(=O)O)C1 |
| inactive | 5.10 | 68.3 | inactive | inactive | – | Nc1sc2c(c1C(=O)O)CCN(Cc1ccccc1)C2 |
| inactive | < 4.70 | 19.8 | inactive | inactive | – | CN1CCc2c(sc(N)c2C(N)=O)C1 |
| inactive | < 4.70 | 36 | inactive | inactive | – | Nc1sc2c(c1C(=O)NCc1cccc(Cl)c1)CCN(Cc1ccccc1)C2 |
